Measurements taken from ChEMBL document CHEMBL1134286, “Novel erythromycin derivatives with aryl groups tethered to the C-6 position are potent protein synthesis inhibitors and active against multidrug-resistant respiratory pathogens” (J Med Chem, 2001).
Values after ≈ are worked out from the molar mass of the structure shown.

How the values were obtained:
Streptococcus pneumoniae [1] = assay: Minimum inhibitory concentration against Streptococcus pneumoniae 6303 (erythromycin susceptible strain); format: functional
Procedure, shortened: (§1)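 MICs were determined by agar dilution following National Committee for Clinical Laboratory Standards recommendations. Values are in µg/mL.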

Mus musculus [2] = species: Mus musculus; assay: Mouse protection tests for effective dose against Staphylococcus aureus 10649 ((erythromycin susceptible strain)) infected mice; format: functional
Streptococcus pneumoniae [3] = assay: Minimum inhibitory concentration against Streptococcus pneumoniae ATCC 6303 Ery-S; format: functional; procedure, shortened: as §1
Staphylococcus aureus [4] = assay: Minimum inhibitory concentration against Staphylococcus aureus A 5278 MLSB-c; format: functional; procedure, shortened: as §1
Staphylococcus aureus [5] = assay: Minimum inhibitory concentration against Staphylococcus aureus A 5177 MLSB-i; format: functional; procedure, shortened: as §1
[6] = Minimum inhibitory concentration against Streptococcus pyogenes PIU2548 efflux; format: functional; procedure, shortened: as §1
[7] = Minimum inhibitory concentration against Streptococcus pyogenes 930MLSB; format: functional; procedure, shortened: as §1
Streptococcus pneumoniae [8] = assay: Minimum inhibitory concentration against Streptococcus pneumoniae 5649 efflux; format: functional; procedure, shortened: as §1
[9] = Minimum inhibitory concentration against Streptococcus pyogenes EES 61 Ery-S; format: functional; procedure, shortened: as §1
[10] = Minimum inhibitory concentration against Haemophilus influenzae DILL Amp-R; format: functional; procedure, shortened: as §1
Staphylococcus aureus [11] = assay: Minimum inhibitory concentration against Staphylococcus aureus 10649 (erythromycin susceptible strain); format: functional; procedure, shortened: as §1
[12] = Minimum inhibitory concentration against Streptococcus pneumoniae 5737 MLSB; format: functional; procedure, shortened: as §1
Staphylococcus aureus [13] = assay: Minimum inhibitory concentration against Staphylococcus aureus ATCC 6538PEry-S; format: functional; conditions: ATCC 6538P; procedure, shortened: as §1
Mus musculus [14] = species: Mus musculus; assay: Mouse protection tests for effective dose against Streptococcus pneumoniae 6303 ((erythromycin susceptible strain)) infected mice; format: functional
Streptococcus pneumoniae [15] = assay: Cell free inhibiting activity against erythromycin-susceptible strain Streptococcus pneumoniae 5635 (Wild type ribosomes for transcription/translation assay); format: functional
Procedure, shortened: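 Cell-free coupled transcription/translation assay using bacterial ribosome S-30 extracts. Wild-type ribosomes were isolated from the erythromycin-susceptible strain S. pneumoniae 5635. Inhibition is reported as IC50 (µM).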

Streptococcus pneumoniae [16] = assay: Cell free inhibiting activity against MLSB-resistant strain Streptococcus pneumoniae 1813 (methylated ribosomes for transcription/translation assay)

SMILES	MIC (Streptococcus pneumoniae [1])	MIC (Streptococcus pneumoniae [3])	MIC (Staphylococcus aureus [4])	MIC (Staphylococcus aureus [5])	MIC [6]	MIC [7]	MIC (Streptococcus pneumoniae [8])	MIC [9]	MIC [10]	MIC (Staphylococcus aureus [11])	MIC [12]	MIC (Staphylococcus aureus [13])	IC50 (Streptococcus pneumoniae [15])	IC50 (Streptococcus pneumoniae [16])	ED50 (Mus musculus [2])	ED50 (Mus musculus [14])
CC[C@H]1OC(=O)[C@H](C)C(=O)[C@H](C)[C@@H](O[C@@H]2O[C@H](C)C[C@H](N(C)C)[C@H]2O)[C@](C)(OC/C=C/c2cnc3ccccc3c2)C[C@@H](C)C2=NCCN3C(=O)O[C@@]1(C)[C@H]3[C@H]2C	0.06 mg/L (≈ 0.0759 µM)	0.06 mg/L (≈ 0.0759 µM)	> 100 mg/L	0.05 mg/L (≈ 0.0632 µM)	2 mg/L (≈ 2.53 µM)	16 mg/L (≈ 20.2 µM)	1 mg/L (≈ 1.26 µM)	0.06 mg/L (≈ 0.0759 µM)	4 mg/L (≈ 5.06 µM)	0.05 mg/L (≈ 0.0632 µM)	128 mg/L (≈ 162 µM)	0.05 mg/L (≈ 0.0632 µM)	–	–	60.4 mg/kg	23.5 mg/kg
C=CCO[C@]1(C)C[C@@H](C)C(=O)[C@H](C)[C@H]2NC(=O)O[C@]2(C)[C@@H](CC)OC(=O)[C@H](C)C(=O)[C@H](C)[C@H]1O[C@@H]1O[C@H](C)C[C@H](N(C)C)[C@H]1O	–	0.5 mg/L (≈ 0.783 µM)	> 100 mg/L	1.56 mg/L (≈ 2.44 µM)	1 mg/L (≈ 1.57 µM)	> 64 mg/L	0.25 mg/L (≈ 0.391 µM)	0.25 mg/L (≈ 0.391 µM)	64 mg/L (≈ 100 µM)	–	> 64 mg/L	0.78 mg/L (≈ 1.22 µM)	0.35 µM	> 500 µM	–	–
CC[C@H]1OC(=O)[C@H](C)C(=O)[C@H](C)[C@@H](O[C@@H]2O[C@H](C)C[C@H](N(C)C)[C@H]2O)[C@](C)(OC)C[C@@H](C)C(=O)[C@H](C)[C@H]2N(CCCCn3cnc(-c4cccnc4)c3)C(=O)O[C@]12C [TELITHROMYCIN]	0.004 mg/L (≈ 0.00493 µM)	–	–	–	–	–	–	–	–	0.1 mg/L (≈ 0.123 µM)	–	–	–	–	12.5 mg/kg	34.1 mg/kg
CC[C@H]1OC(=O)[C@H](C)C(=O)[C@H](C)[C@@H](O[C@@H]2O[C@H](C)C[C@H](N(C)C)[C@H]2O)[C@](C)(OC/C=C/c2ccccc2)C[C@@H](C)C(=O)[C@H](C)[C@H]2NC(=O)O[C@@]21C	0.03 mg/L (≈ 0.042 µM)	0.03 mg/L (≈ 0.042 µM)	> 100 mg/L	0.1 mg/L (≈ 0.14 µM)	0.25 mg/L (≈ 0.35 µM)	64 mg/L (≈ 89.5 µM)	0.25 mg/L (≈ 0.35 µM)	0.03 mg/L (≈ 0.042 µM)	4 mg/L (≈ 5.6 µM)	0.1 mg/L (≈ 0.14 µM)	64 mg/L (≈ 89.5 µM)	0.1 mg/L (≈ 0.14 µM)	–	–	30.2 mg/kg	> 40 mg/kg
CC[C@H]1OC(=O)[C@H](C)[C@@H](O[C@H]2C[C@@](C)(OC)[C@@H](O)[C@H](C)O2)[C@H](C)[C@@H](O[C@@H]2O[C@H](C)C[C@H](N(C)C)[C@H]2O)[C@](C)(OC/C=C/c2ccccc2)C[C@@H](C)C(=O)[C@H](C)[C@@H](O)[C@]1(C)O	–	0.06 mg/L (≈ 0.0706 µM)	> 100 mg/L	6.2 mg/L (≈ 7.29 µM)	16 mg/L (≈ 18.8 µM)	32 mg/L (≈ 37.6 µM)	4 mg/L (≈ 4.71 µM)	0.03 mg/L (≈ 0.0353 µM)	4 mg/L (≈ 4.71 µM)	–	32 mg/L (≈ 37.6 µM)	0.39 mg/L (≈ 0.459 µM)	–	–	–	–
CC[C@H]1OC(=O)[C@H](C)C(=O)[C@H](C)[C@@H](O[C@@H]2O[C@H](C)C[C@H](N(C)C)[C@H]2O)[C@](C)(OC/C=C/c2ccc(OC)cc2)C[C@@H](C)C(=O)[C@H](C)[C@@H](O)[C@]1(C)O	–	1 mg/L (≈ 1.39 µM)	> 100 mg/L	1.56 mg/L (≈ 2.17 µM)	2 mg/L (≈ 2.78 µM)	64 mg/L (≈ 88.9 µM)	2 mg/L (≈ 2.78 µM)	0.25 mg/L (≈ 0.347 µM)	128 mg/L (≈ 178 µM)	–	128 mg/L (≈ 178 µM)	1.56 mg/L (≈ 2.17 µM)	–	–	–	–
CC[C@H]1OC(=O)[C@H](C)C(=O)[C@H](C)[C@@H](O[C@@H]2O[C@H](C)C[C@H](N(C)C)[C@H]2O)[C@](C)(OCCNCCc2ccccc2)C[C@@H](C)C(=O)[C@H](C)[C@@H](O)[C@]1(C)O	–	2 mg/L (≈ 2.77 µM)	> 100 mg/L	6.2 mg/L (≈ 8.6 µM)	8 mg/L (≈ 11.1 µM)	> 128 mg/L	4 mg/L (≈ 5.55 µM)	2 mg/L (≈ 2.77 µM)	64 mg/L (≈ 88.8 µM)	–	> 128 mg/L	6.2 mg/L (≈ 8.6 µM)	–	–	–	–
CC[C@H]1OC(=O)[C@H](C)C(=O)[C@H](C)[C@@H](O[C@@H]2O[C@H](C)C[C@H](N(C)C)[C@H]2O)[C@](C)(OC/C=C/c2cnc3ccccc3c2)C[C@@H](C)C(=O)[C@H](C)[C@@H](O)[C@]1(C)O	0.03 mg/L (≈ 0.0405 µM)	0.03 mg/L (≈ 0.0405 µM)	> 100 mg/L	0.2 mg/L (≈ 0.27 µM)	0.1 mg/L (≈ 0.135 µM)	100 mg/L (≈ 135 µM)	0.25 mg/L (≈ 0.337 µM)	0.2 mg/L (≈ 0.27 µM)	16 mg/L (≈ 21.6 µM)	0.2 mg/L (≈ 0.27 µM)	16 mg/L (≈ 21.6 µM)	0.2 mg/L (≈ 0.27 µM)	–	–	27.2 mg/kg	> 40 mg/kg

Second part, led by results:

MIC (Streptococcus pneumoniae [1])	MIC (Streptococcus pneumoniae [3])	MIC (Staphylococcus aureus [4])	MIC (Staphylococcus aureus [5])	MIC [6]	MIC [7]	MIC (Streptococcus pneumoniae [8])	MIC [9]	MIC [10]	MIC (Staphylococcus aureus [11])	MIC [12]	MIC (Staphylococcus aureus [13])	IC50 (Streptococcus pneumoniae [15])	IC50 (Streptococcus pneumoniae [16])	SMILES	ED50 (Mus musculus [2])	ED50 (Mus musculus [14])
0.03 mg/L (≈ 0.0391 µM)	0.03 mg/L (≈ 0.0391 µM)	> 100 mg/L	0.2 mg/L (≈ 0.261 µM)	0.5 mg/L (≈ 0.652 µM)	2 mg/L (≈ 2.61 µM)	0.25 mg/L (≈ 0.326 µM)	0.03 mg/L (≈ 0.0391 µM)	4 mg/L (≈ 5.22 µM)	0.2 mg/L (≈ 0.261 µM)	0.5 mg/L (≈ 0.652 µM)	0.2 mg/L (≈ 0.261 µM)	–	–	CC[C@H]1OC(=O)[C@H](C)C(=O)[C@H](C)[C@@H](O[C@@H]2O[C@H](C)C[C@H](N(C)C)[C@H]2O)[C@](C)(OC/C=C/c2ccc3ncncc3c2)C[C@@H](C)C(=O)[C@H](C)[C@H]2NC(=O)O[C@@]21C	9.2 mg/kg	40.3 mg/kg
0.015 mg/L (≈ 0.0195 µM)	0.015 mg/L (≈ 0.0195 µM)	> 100 mg/L	0.1 mg/L (≈ 0.13 µM)	0.25 mg/L (≈ 0.326 µM)	4 mg/L (≈ 5.21 µM)	0.25 mg/L (≈ 0.326 µM)	0.004 mg/L (≈ 0.00521 µM)	2 mg/L (≈ 2.6 µM)	0.1 mg/L (≈ 0.13 µM)	8 mg/L (≈ 10.4 µM)	0.1 mg/L (≈ 0.13 µM)	–	–	CC[C@H]1OC(=O)[C@H](C)C(=O)[C@H](C)[C@@H](O[C@@H]2O[C@H](C)C[C@H](N(C)C)[C@H]2O)[C@](C)(OCCCc2cnc3ccccc3c2)C[C@@H](C)C(=O)[C@H](C)[C@H]2NC(=O)O[C@@]21C	27.1 mg/kg	33 mg/kg
0.008 mg/L (≈ 0.0104 µM)	0.008 mg/L (≈ 0.0104 µM)	> 100 mg/L	0.05 mg/L (≈ 0.0652 µM)	0.5 mg/L (≈ 0.652 µM)	4 mg/L (≈ 5.22 µM)	0.5 mg/L (≈ 0.652 µM)	0.015 mg/L (≈ 0.0196 µM)	2 mg/L (≈ 2.61 µM)	0.05 mg/L (≈ 0.0652 µM)	0.25 mg/L (≈ 0.326 µM)	0.05 mg/L (≈ 0.0652 µM)	–	–	CC[C@H]1OC(=O)[C@H](C)C(=O)[C@H](C)[C@@H](O[C@@H]2O[C@H](C)C[C@H](N(C)C)[C@H]2O)[C@](C)(OC/C=C/c2cnc3ccncc3c2)C[C@@H](C)C(=O)[C@H](C)[C@H]2NC(=O)O[C@@]21C	12.5 mg/kg	> 50 mg/kg
–	0.015 mg/L (≈ 0.0196 µM)	> 100 mg/L	0.1 mg/L (≈ 0.131 µM)	1 mg/L (≈ 1.31 µM)	16 mg/L (≈ 20.9 µM)	1 mg/L (≈ 1.31 µM)	0.015 mg/L (≈ 0.0196 µM)	16 mg/L (≈ 20.9 µM)	–	> 128 mg/L	0.1 mg/L (≈ 0.131 µM)	–	–	CC[C@H]1OC(=O)[C@H](C)C(=O)[C@H](C)[C@@H](O[C@@H]2O[C@H](C)C[C@H](N(C)C)[C@H]2O)[C@](C)(OC/C=C/c2ccc3ccccc3c2)C[C@@H](C)C(=O)[C@H](C)[C@H]2NC(=O)O[C@@]21C	–	–
–	0.015 mg/L (≈ 0.0196 µM)	50 mg/L (≈ 65.4 µM)	0.1 mg/L (≈ 0.131 µM)	0.25 mg/L (≈ 0.327 µM)	16 mg/L (≈ 20.9 µM)	0.25 mg/L (≈ 0.327 µM)	0.015 mg/L (≈ 0.0196 µM)	4 mg/L (≈ 5.23 µM)	–	8 mg/L (≈ 10.5 µM)	0.1 mg/L (≈ 0.131 µM)	–	–	CC[C@H]1OC(=O)[C@H](C)C(=O)[C@H](C)[C@@H](O[C@@H]2O[C@H](C)C[C@H](N(C)C)[C@H]2O)[C@](C)(OC/C=C/c2cccc3ccccc23)C[C@@H](C)C(=O)[C@H](C)[C@H]2NC(=O)O[C@@]21C	–	–
